ChEMBL document CHEMBL1139169, “Design, synthesis, and antiviral properties of 4'-substituted ribonucleosides as inhibitors of hepatitis C virus replication: the discovery of R1479” (Bioorg Med Chem Lett, 2007)

Assays:
Hepatitis C virus [1] = assay: Antiviral activity against HCV 1b replicon in human 2209-23 cells assessed as inhibition of viral replication at 100 uM; assay type: functional, Hepacivirus hominis; conditions: genotype 1b
[2] = Cytotoxicity against human 2209-23 cells at 20 uM; assay type: cell-based; conditions: 2209-23, 20 µM
Hepatitis C virus [3] = assay: Antiviral activity against HCV 1b replicon in human 2209-23 cells assessed as inhibition of viral replication at 20 uM; assay type: functional, Hepacivirus hominis; conditions: genotype 1b
How it was run: (§1)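 Huh-7 replicon cell line 2209-23. Compounds were tested at a single fixed concentration and scored as percent inhibition of replicon replication, or titrated to give the IC50, the concentration producing a 50% reduction in replicon replication.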

Hepatitis C virus [4] = assay: Inhibition of HCV 1b BK NS5B570 RNA polymerase; set-up: species or system Hepatitis C virus subtype 1b
How it was run: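 NS5B570-BK polymerase activity was read as incorporation of radiolabeled nucleoside monophosphate into acid-insoluble RNA products, with HCV cIRES RNA as template.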

Hepatitis C virus [5] = assay: Antiviral activity against HCV 1b replicon in human 2209-23 cells; assay type: functional, organism-based, Hepacivirus hominis; conditions: genotype 1b; how it was run: as §1
[6] = Cytotoxicity against human 2209-23 cells; assay type: cell-based
[7] = Cytostatic activity against human 2209-23 cells; assay type: ADME, cell-based; conditions: read-out: CT50 (the source's name)
How it was run: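 Replicon cells were tested for proliferation by measuring incorporation of tritiated thymidine into cellular DNA with a scintillation proximity assay (SPA). CT50 was taken as the cytostatic concentration.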

[8] = Cytotoxicity against human 2209-23 cells at 100 uM; assay type: cell-based; conditions: 2209-23, 100 µM

SMILES | Activity [2] [%] | inhibition at 20 µM (Hepatitis C virus [3]) [%] | further results
C=C[C@]1(CO)O[C@@H](n2ccc(=O)[nH]c2=O)[C@H](O)[C@@H]1O | 0 | – | inhibition at 100 µM (Hepatitis C virus [1]): 50%
N#C[C@]1(CO)O[C@@H](n2ccc(N)nc2=O)[C@H](O)[C@@H]1O | 100 | 99 | –
[N-]=[N+]=N[C@]1(CO)O[C@@H](n2ccc(=O)[nH]c2=O)[C@H](O)[C@@H]1O | 17 | 13 | IC50 (Hepatitis C virus [4]): 0.3 µM
CCO[C@]1(CO)O[C@@H](n2ccc(N)nc2=O)[C@H](O)[C@@H]1O | 0 | 11 | –
C=CC[C@]1(CO)O[C@@H](n2ccc(N)nc2=O)[C@H](O)[C@@H]1O | 0 | 0 | –
N#C[C@]1(CO)O[C@@H](n2ccc(=O)[nH]c2=O)[C@H](O)[C@@H]1O | 0 | 0 | –
CC#C[C@]1(CO)O[C@@H](n2ccc(N)nc2=O)[C@H](O)[C@@H]1O | 0 | 11 | –
[N-]=[N+]=N[C@]1(CO)O[C@@H](n2ccc(N)nc2=O)[C@H](O)[C@@H]1O [4'-AZIDOCYTIDINE] | 13 | 97 | IC50 (Hepatitis C virus [5]): 1.28 µM; CC50 [6]: > 2000 µM; GI50 [7]: > 100 µM; IC50 (Hepatitis C virus [4]): 0.29 µM
C[C@@]1(O)[C@H](O)[C@@H](CO)O[C@H]1n1ccc(N)nc1=O | – | – | IC50 (Hepatitis C virus [5]): 1.23 µM; CC50 [6]: > 33 µM; GI50 [7]: > 100 µM
Nc1ccn([C@@H]2O[C@H](CO)[C@@H](O)[C@H]2F)c(=O)n1 | – | – | IC50 (Hepatitis C virus [5]): 0.58 µM; CC50 [6]: > 100 µM; GI50 [7]: 0.8 µM
C#C[C@]1(CO)O[C@@H](n2ccc(N)nc2=O)[C@H](O)[C@@H]1O | 0 | 3 | IC50 (Hepatitis C virus [4]): 2.7 µM
CC#C[C@]1(CO)O[C@@H](n2ccc(=O)[nH]c2=O)[C@H](O)[C@@H]1O | – | – | inhibition at 100 µM (Hepatitis C virus [1]): 76%; Activity [8]: 19%
C#C[C@]1(CO)O[C@@H](n2ccc(=O)[nH]c2=O)[C@H](O)[C@@H]1O | 0 | 0 | –
Nc1ccn([C@@H]2OC(CO)(CO)[C@@H](O)[C@H]2O)c(=O)n1 | 2 | 13 | –
O=c1ccn([C@@H]2OC(CO)(CO)[C@@H](O)[C@H]2O)c(=O)[nH]1 | 0 | 1 | –
C=C[C@]1(CO)O[C@@H](n2ccc(N)nc2=O)[C@H](O)[C@@H]1O | 0 | – | inhibition at 100 µM (Hepatitis C virus [1]): 53%
C=CC[C@]1(CO)O[C@@H](n2ccc(=O)[nH]c2=O)[C@H](O)[C@@H]1O | – | – | IC50 (Hepatitis C virus [5]): 22 µM; CC50 [6]: 39 µM
CC[C@]1(CO)O[C@@H](n2ccc(N)nc2=O)[C@H](O)[C@@H]1O | – | – | inhibition at 100 µM (Hepatitis C virus [1]): 20%; Activity [8]: 20%
